Xi reactivation: X-chromosome reactivation activator; XiGFP mouse fibroblasts, % GFP-positive cells imaging, 3 d; cells co-treated with 5-aza-dC sensitizer; scaled so ellipticine positive control = 100%; activation, % at 7.58 µM; 0.055% of 360,000 active;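 active = mean normalized replicate activation at least 10% and every replicate at or above 10%; inconclusive = only one of the two criteria met; inactive = mean below 10% and not all replicates reach 10%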
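Schedule: 3 d treatment, 15 min room-temperature fixation; system: 68-5-11 XiGFP fibroblast line; buffer or medium: DMEM plus 5-aza-dC sensitizer; control set: ellipticine 6 µM positive control; compound: one concentration, pinned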
Wnt bcat act: activates Wnt/beta-catenin signaling in a reporter cell assay | activator, plate reader | activation, % at 9.35 µM | 1.2% of 300,000 active; in the data active = activation above about 30%, passing the limit was not always enough; inconclusive = no clear call, values can overlap the other calls
esBAF inh: inhibitors of esBAF chromatin remodeling in mouse ES cells; reporter increase, % at 12.5 µM; 2% of 350,000 active; Bmi1-luciferase knock-in reporter, 24 h; 100% = twice the neutral-well signal; AID 602393; in the data active = activation above about 40%; inconclusive = no clear call, values can overlap the other calls;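 also: a rise in the Bmi1 reporter signal indicates esBAF inhibition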
MITF TRPM1 HTS: MITF TRPM1 promoter activation in melanoma cells; SK-MEL-5 TRPM1-promoter luciferase, 24 h; % of positive control, neutral wells = 0; activation, % at 12.5 µM; 0.75% of 300,000 active;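 active = mean activation of at least 80% with every replicate also reaching 80%; inconclusive = mean reaches 80% but some replicate falls short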
Vif imaging: HIV Vif inhibition. HEK293T cells, Vif self-association by quenched fluorescence, imaging, 24 h. inhibition, % at 7.49 µM. 0.35% of 340,000 active; in the data active = inhibition above about 50%, passing the limit was not always enough; inconclusive = no clear call, values can overlap the other calls; inactive = below about 31%
Large screens that a line does not name were inactive. A selection: hits, their analogues and other compounds. The true share with any hit is near 2.6%.

O=C(c1cc(COc2ccc3c(c2)CCCC3)on1)N1CCCC1	esBAF inh 68, MITF TRPM1 HTS 124
COc1ccc(NC(=O)N2CCCCN3[C@H](CO)[C@@H](c4ccc(C5=CCCCC5)cc4)[C@H]3C2)cc1	none (no result: Wnt bcat act, MITF TRPM1 HTS, Vif imaging)
Cc1cccc(N2CCN(C(=O)c3ccc4nc(N5CCCCC5)sc4c3)CC2)c1C	esBAF inh 61
O=C(NCc1cccc(F)c1)c1cccc2c1C(=O)c1ccc(N3CCC(Cc4ccccc4)CC3)cc1S2(=O)=O	Vif imaging 121.2 (no result: Xi reactivation, Wnt bcat act)
COCCn1c(C)cc(C(=O)CN2C(=O)NC3(CCCCCC3)C2=O)c1C	Wnt bcat act inconclusive, esBAF inh inconclusive
CCOc1ccc(C(=O)Nc2ncn[nH]2)cc1	none (no result: MITF TRPM1 HTS)
N#C/C(=C\c1ccc2c(c1)OCCO2)C(=O)Nc1ccc(C(=O)O)cc1	esBAF inh 61
Cc1ccc(OC(=O)N(C)C[C@@H]2OCc3ccccc3-c3ccccc3C(=O)N([C@@H](C)CO)C[C@H]2C)cc1	none (no result: Wnt bcat act, MITF TRPM1 HTS, Vif imaging)
CCOC(=O)c1cc(-c2ccccc2)sc1NC(=O)COC(=O)c1cccc(S(N)(=O)=O)c1	Vif imaging 55.2 (no result: esBAF inh)
Cc1ccc(C(=O)Nc2ncc(Cc3ccccc3)s2)o1	Wnt bcat act 51 (no result: Xi reactivation)
CN(C)c1ccc(/C=C2\SC(=O)N(CCc3nnc(N)s3)C2=O)cc1	Vif imaging 96 (no result: esBAF inh)
CCOC(=O)C1(Cc2cccc(Cl)c2)CCCN(C(=O)c2c(CC)noc2C)C1 (stereo not drawn)	none
COc1ccc(CN2CC3(CCN(C(=O)Cc4ccncc4)CC3)c3c([nH]c4cc(OC)ccc34)[C@@H]2CO)cc1	none (no result: Wnt bcat act, esBAF inh, MITF TRPM1 HTS, Vif imaging)
COc1ccc(C(=O)N[C@H](C(=O)Nc2nc3c(s2)CCCC3)C(C)C)cc1	Wnt bcat act 38, esBAF inh 65
O=C1/C(=C/c2ccccn2)COc2ccccc21	none (no result: esBAF inh, Vif imaging)
O=C(Nc1ccc(Br)cc1)c1ccccc1Br	esBAF inh 78, MITF TRPM1 HTS 101
Clc1ccc(-c2cnc3cccnn23)cc1	esBAF inh 50 (no result: MITF TRPM1 HTS)
FC(F)(F)c1ccccc1Cc1c(-c2ccc(Cl)cc2)nc2ccc(Br)cn12	esBAF inh 42 (no result: Xi reactivation, MITF TRPM1 HTS, Vif imaging)
O=C(C[C@H]1CC[C@H]2[C@@H](COC[C@@H](O)CN2S(=O)(=O)c2cccc(Cl)c2)O1)NCc1ccncn1	none (no result: Wnt bcat act, MITF TRPM1 HTS, Vif imaging)
O=C(C1COc2ccccc2O1)N1CCCCC1 (stereo not drawn)	none
Cc1ccc(-c2nc(C=Nc3ccccc3)c(O)o2)cc1	none (no result: esBAF inh)
O=C(CSc1nc2ccccc2[nH]1)c1c[nH]c2ccccc12	none
CC(C)Cc1nc2oc3c(NCC4CCCO4)ncnc3c2c2c1CCC2 (stereo not drawn)	none (no result: Xi reactivation, Wnt bcat act)
O=C(NCCCn1ccnc1)c1sc2cc([N+](=O)[O-])ccc2c1Cl	esBAF inh 63 (no result: MITF TRPM1 HTS)
Cc1c(C(=O)Nc2ccc(Br)cc2)cnn1C	Wnt bcat act 40 (no result: esBAF inh)
CCCc1nc2oc3c(NCC(C)O)ncnc3c2c2c1CCCC2 (stereo not drawn)	Wnt bcat act 38 (no result: esBAF inh, MITF TRPM1 HTS)
COc1ccc(OC(=O)c2c(C)nn(-c3ccccc3)c2C)cc1	esBAF inh 71
O=C(Nc1cccc(C2=NCCN2)c1)Nc1cccc(C2=NCCN2)c1	esBAF inh 45
O=C1/C(=C/c2ccccc2[N+](=O)[O-])COc2ccccc21	esBAF inh 55.7
O=C(Cc1nc2ccccc2[nH]1)c1ccc(Cl)cc1	none
C#CCSc1nnc(-c2ccc(OC)cc2)o1	Wnt bcat act 38.4, esBAF inh 42.8 (no result: Xi reactivation, Vif imaging)
Cc1nn(-c2ccccc2)c(C)c1C(=O)Oc1ccccc1	esBAF inh 62, MITF TRPM1 HTS inconclusive
Cc1cccc(C(=O)Nc2nnc(SCC(=O)Nc3ccc4c(c3)oc3ccccc34)s2)c1	none (no result: esBAF inh)
COc1ccc(NC(=O)Nc2ccc3c(c2)CC(=O)N([C@H](C)CO)C[C@@H](C)[C@H](CN(C)C(=O)Nc2c(C)noc2C)O3)cc1	none (no result: Wnt bcat act, MITF TRPM1 HTS, Vif imaging)
O=C(c1ccc(-c2ccccc2Cl)s1)N1CCOCC1	MITF TRPM1 HTS 92 (no result: esBAF inh, Vif imaging)
Cc1ccc(NC(=O)c2cnn(-c3ccccc3)c2C)c(C)c1	Wnt bcat act 45
CCOc1cc(/C=C/c2ccc3cccc([N+](=O)[O-])c3n2)ccc1O	none (no result: esBAF inh)

Screening data from PubChem BioAssay.
